# Where “and” joins values, the source holds several entries; their conditions need not be identical. Identical values can stand only once. Counter-ions that a name gives are not always drawn. Like-named read-outs stand apart in the source and are kept apart here.
# Tests used:
# [1] = test system: A549 human lung cancer cell line; assay: Sulforhodamine B; assay type: cell-based; details: read-out: Growth inhibition, IC50
# Procedure, shortened: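 SRB growth assay. A549 cells were grown in RPMI 1640 with 10% FBS, 2% penicillin/streptomycin and 1% amphotericin B, then seeded at 8,000 per well overnight. Cells were exposed 24, 48 or 72 h to graded test compound (0.5% DMSO final; reference drug alongside). Cells were fixed in cold 40% TCA for 1 h at 4°C and stained with 0.4% SRB for 30 min. Dye was solubilised in 10 mM Tris pH 10.5 and read at 492 nm. IC50 came from % inhibition dose-response curves.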
# [2] = test system: MRC-5 human lung fibroblast; assay: Sulforhodamine B; assay type: cell-based; details: for IC50: Homo sapiens, read-out: Growth inhibition, IC50
# Procedure, shortened: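 SRB growth assay. MRC-5 fetal lung fibroblasts were grown in MEM with 10% FBS and 1% penicillin/streptomycin at 37°C, 5% CO2, then seeded at 8,000 per well overnight. Cells were exposed 24, 48 or 72 h to graded test compound (0.5% DMSO final). Cells were fixed in cold 40% TCA at 4°C, stained with 0.4% SRB, solubilised in 10 mM Tris pH 10.5 and read at 492 nm. IC50 came from % inhibition versus concentration curves.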
# A549 cells [3] = details: A549, 48 h treatment; ref 10 (Lee et al.); cited from earlier work
# breast cancer xenografts = breast cancer xenografts in nude mice; ref 24 (Monteiro et al.); cited from earlier work
# [4] = test system: DNA topoisomerase I (Top 1); details: cited from earlier work
# mice = details: cited from earlier work
# [5] = test system: MDA-MB-435 breast cancer cells; details: MDA-MB-435, 5–50 µM for 24 h; cited from earlier work
# A549 cells [6] = assay: DNA fragmentation by TUNEL assay; assay type: cell-based, human; details: 72 h, negative control 4.27 ± 0.13%
# [7] = Mitochondrial membrane potential assay; assay type: cell-based, human; details: human, A549 cells, Population of viable cells (P5 region, high Δψm), A549, 42 μM, untreated 91.42 ± 0.36%
# Procedure, shortened: (§1)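 A549 cells in RPMI 1640 with 10% FBS, 37°C, 5% CO2. Test compound in DMSO, 0.5% DMSO final. Annexin: 2.4 × 10^5 cells/well adhered overnight, 72 h exposure, 1 × 10^5 cells stained with FITC-annexin V and PI, 10,000 events per replicate. JC-1: 72 h, 15 min dye, red aggregate (FL2-A) vs green monomer (FL1-A). Mean ± SEM; at least two runs in triplicate.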
# A549 cells [8] = assay: Mitochondrial membrane potential assay; assay type: cell-based, human; details: A549, 14, 28, 42 μM, 72 h, dose-dependent
# Procedure, shortened: as §1
# caspase-8 in A549 cells = assay: Caspase-8 activity; assay type: cell-based, human; details: A549, 12, 24, 48 h; highest RLU at 14 μM at 24 h and 48 h
# caspase-3 in A549 cells = assay: Caspase-3 activity; assay type: cell-based, human; details: A549, 12, 24, 48 h
# [9] = test system: benign prostatic hyperplasia (BPH-1) epithelial cell line; details: BPH-1, 10 µM and 20 µM for 48 h; cited from earlier work
# A549 cells [10] = assay: Annexin V-FITC/PI staining, flow cytometry; assay type: cell-based, human; details: 72 h; for percentage of early apoptotic cells (Annexin V-FITC+ PI-): negative control 1.42 ± 0.47%; for population of late apoptotic or secondary necrotic cells (Annexin V-FITC+ PI+): negative control 1.80 ± 0.30%
# Procedure, shortened: as §1
# [11] = test system: HCT-116 human colon cancer cells; details: cited from earlier work
# caspase-9 in A549 cells = assay: Caspase-9 activity; assay type: cell-based, human; details: A549, 12, 24, 48 h; highest RLU at 14 μM at 24 h and 48 h
# A549 cells [12] = assay: Cell cycle analysis; assay type: cell-based, human; details: 72 h; for percentage of cells at S phase: 0 μM 8.94 ± 0.23%
# Procedure, shortened: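 After 72 h of test compound, adherent and floating A549 cells were pooled and fixed in 70% ethanol overnight. Cells were stained 30 min at room temperature with 50 μg/ml PI, 50 μg/ml RNase, 0.1% Triton X-100 and 1 mg/ml sodium citrate (final). DNA content was read by flow cytometry and modelled into sub-G1, G1, S and G2/M fractions. Runs were done at least twice in triplicate; one-way ANOVA/Tukey versus control.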
# A549 cells [13] = assay: Phase contrast microscopy; assay type: cell-based, human; details: A549, 14, 28, 42 μM, 72 h
structure (smiles),measurement,setting,value
"COc1cccc2c1C(=O)c1c(O)c3c(c(O)c1C2=O)C[C@@](O)(C(=O)CO)C[C@@H]3O[C@H]1C[C@H](N)[C@H](O)[C@H](C)O1 [Doxorubicin, Doxorubicin hydrochloride, reference compound]",IC50,"[1]; A549, 24 h",2.85 ± 0.2 µM
same,IC50,"[1]; A549, 48 h",0.22 ± 0.03 µM
same,IC50,"[1]; A549, 72 h",0.02 ± 0.02 µM
same,IC50,"[2]; MRC5, 24 h",5.71 ± 0.55 µM
same,IC50,"[2]; MRC5, 48 h",2.01 ± 0.04 µM
same,IC50,"[2]; MRC5, 72 h",1.09 ± 0.1 µM
same,IC50 (cytotoxic effects on A549),A549 cells [3],0.5 µg/mL
"COc1cc(O)c(CC=C(C)C)c(O)c1C(=O)/C=C/c1ccc(O)cc1 [Xanthohumol, 2', 4, 4'-trihydroxy-3'-prenyl-6'-methoxychalcone]",In vivo antitumor effects on isolated tumors,breast cancer xenografts,decrease in tumor-surrounding inflammatory cells and a large central necrosis
same,IC50,"[1]; A549, 24 h",74.1 ± 1.98 µM
same,IC50,"[1]; A549, 48 h",25.5 ± 0.3 µM
same,IC50,"[1]; A549, 72 h",13.5 ± 0.82 µM
same,Effect on DNA topoisomerase I (Top 1) activity,[4],inhibition of DNA topoisomerase I (Top 1) activity
same,IC50,"[2]; MRC5, 24 h",> 282 µM and > 100 µg/mL
same,IC50,"[2]; MRC5, 48 h",149 ± 4.96 µM
same,IC50,"[2]; MRC5, 72 h",94.4 ± 1.77 µM
same,Toxicity to normal cells (MRC-5) versus cancer cells (A549),"[2]; comparison of IC50 values on MRC-5 and A549, SRB assay",less toxic to normal cells compared to cancer cells
same,IC50 (cytotoxic effects on A549),A549 cells [3],4.3 µg/mL
same,Organ function and homeostasis,"mice; feeding, ref 6 (Dorn et al.)",did not impair organ function and homeostasis
same,Hematological and biochemical blood analyses versus control group,"mice; oral administration, ref 25 (Vanhoecke et al.)",no difference in hematological and biochemical blood analyses
same,Cell cycle effect,[5],S phase arrest
same,percentage of cells with DNA fragmentation,"A549 cells [6]; A549, 28 μM",34.7 ± 0.30%
same,percentage of cells with DNA fragmentation,"A549 cells [6]; A549, 42 μM",39.2 ± 0.15%
same,"viability at 72 h, 42 µM",[7],2.88 ± 0.62%
same,Effect on mitochondrial membrane potential (Δψm),A549 cells [8],significantly reduced
same,Caspase-8 activity (RLU),caspase-8 in A549 cells,significantly increased
same,Caspase-3 activity (RFU),caspase-3 in A549 cells,RFU values increased as concentration and treatment time increased
same,Cell cycle effect,[9],S phase arrest
same,percentage of early apoptotic cells (Annexin V-FITC+ PI-),"A549 cells [10]; A549, 14 μM",2.72 ± 0.59%
same,population of late apoptotic or secondary necrotic cells (Annexin V-FITC+ PI+),"A549 cells [10]; A549, 14 μM",4.90 ± 0.85%
same,percentage of early apoptotic cells (Annexin V-FITC+ PI-),"A549 cells [10]; A549, 28 μM",26.08 ± 1.50%
same,population of late apoptotic or secondary necrotic cells (Annexin V-FITC+ PI+),"A549 cells [10]; A549, 28 μM",17.05 ± 3.12%
same,percentage of early apoptotic cells (Annexin V-FITC+ PI-),"A549 cells [10]; A549, 42 μM",34.42 ± 4.41%
same,population of late apoptotic or secondary necrotic cells (Annexin V-FITC+ PI+),"A549 cells [10]; A549, 42 μM",33.27 ± 3.55%
same,Caspase activation,[11],"Activation of all caspase-3, -8, and -9"
same,Caspase-9 activity (RLU),caspase-9 in A549 cells,significantly increased
same,percentage of cells at S phase,"A549 cells [12]; A549, 14 μM",12.34 ± 1.09%
same,percentage of cells at S phase,"A549 cells [12]; A549, 28 μM",16.43 ± 1.52%
same,percentage of cells at S phase,"A549 cells [12]; A549, 42 μM",46.95 ± 2.03%
same,Effect on sub G1 population,"A549 cells [12]; A549, increasing concentration",increased the percentage of cells arrested at sub G1 peak
same,Morphological changes,A549 cells [13],"atrophy, size shrinkage, decrease in cell number, and detachment of cells"

# From paper PMC4653337 (Pharmacognosy Magazine, 2015)
